The values below come from ChEMBL document CHEMBL1135980, “Novel angular benzophenazines: dual topoisomerase I and topoisomerase II inhibitors as potential anticancer agents” (J Med Chem, 2002).

The structures appear in SMILES notation. Where only a bound is given, the exact number is not on record here.

A short description of data set [1]: Rf is the resistance factor and is the ratio of the IC50 on the resistant cell line over the IC50 on the parental COR-L23/P cell line. The settings on record: human. Summed up:
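Resistance factor computed as IC50 in COR-L23/R (MRP-overexpressing) divided by IC50 in COR-L23/P. Both IC50s come from a 5-6 day sulforhodamine B proliferation assay.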

Data set [2] concerns NCI-H69. Briefly: Rf is the resistance factor and is the ratio of the IC50 on the resistant cell line over the IC50 on the parental H69/P cell line. The format is functional, Homo sapiens. Summed up:
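Resistance factor computed as IC50 in H69/LX4 (Pgp-overexpressing) divided by IC50 in H69/P. Both IC50s come from a 5-6 day Alamar Blue proliferation assay.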

Data set [3] relates to COR-L23. Nature of the data set: Cytotoxicity measured with the drug resistant human non small cell lung carcinoma cell line COR-L23 (COR-L23/R) which over expresses multidrug resistance associated with protein(MRP). Format: functional, cell-based. Summed up: (§1)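 COR-L23/P (parental) or COR-L23/R (MRP-overexpressing) human NSCLC cells; compound added, then 5-6 days incubation; proliferation read by sulforhodamine B staining.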

Data set [4] relates to NCI-H69. Briefly: Cytotoxicity measured using the drug resistant, P-glycoprotein (Pgp) expressing human small cell lung carcinoma cell line H69/LX4. The format is functional, cell-based. Summed up:
(§2)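 H69/P (parental) or H69/LX4 (P-glycoprotein-overexpressing) human SCLC cells; compound added, then 5-6 days incubation; proliferation read with Alamar Blue.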

The test system of data set [5] is NCI-H69. Nature of the data set: Cytotoxicity measured using the H69 parental (H69/P) human small cell lung carcinoma cell line. Format: functional, cell-based. Summed up: as §2
The subject of data set [6] is COR-L23. Briefly: Cytotoxicity measured using the COR-L23 parental (COR-L23/P) human non small cell lung carcinoma cell line. The format is functional, cell-based. In short, it runs like this: as §1
Data set [7] in a line: pharmacokinetics in female BALB/c mice measured as Cmax after 50 mg/kg Preoral administration. Conditions: mouse, in vivo, po. Format: ADME, organism-based. Also noted: route oral, dose 50 mg/kg. Summed up:
(§3)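 Female Balb/c mice given 50 mg/kg by oral gavage. Blood taken by cardiac puncture under anaesthesia into heparinized syringes at 2 min-24 h. Plasma analyzed by HPLC; plasma PK parameters derived, with oral bioavailability relative to iv dosing.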

The nature of data set [8]: pharmacokinetics in female BALB/c mice measured as Kel after 50 mg/kg iv administration. Format: ADME, organism-based. Also noted: dose 50 mg/kg, route intravenous. The settings on record: mouse, in vivo. In short, it runs like this: (§4)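 Female Balb/c mice dosed intravenously at 20 or 50 mg/kg. Blood taken by cardiac puncture under anaesthesia into heparinized syringes at times from 2 min to 24 h. Plasma prepared by centrifugation and drug measured by HPLC; plasma PK parameters derived.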

Data set [9] concerns Mus musculus. Briefly: pharmacokinetics in female BALB/c mice measured as AUC after 50 mg/kg Preoral administration. Further details: dose 50 mg/kg. The format is ADME, organism-based. The settings on record: in vivo, po. Summed up: as §3
Data set [10] is described as follows: pharmacokinetics in female BALB/c mice measured as Cl after 20 mg/kg iv administration. Format: ADME, organism-based. Further details: dose 20 mg/kg, route intravenous. The settings on record: mouse, in vivo. Summed up: as §4
Data set [11] can be described thus: pharmacokinetics in female BALB/c mice measured as bioavailability (F) after 50 mg/kg peroral administration. The format is ADME, organism-based. Conditions: mouse, in vivo, po. In short, it runs like this:
as §3

The nature of data set [12]: pharmacokinetics in female BALB/c mice measured as Kel after 20 mg/kg iv administration. Further details: dose 20 mg/kg, route intravenous. Format: ADME, organism-based. Conditions: mouse, in vivo. In short, it runs like this:
as §4

Data set [13] is described as follows: pharmacokinetics in female BALB/c mice measured as Vss after 20 mg/kg iv administration. Conditions: mouse, in vivo, read-out: Vss. The format is ADME, organism-based. Also noted: dose 20 mg/kg, route intravenous. In short, it runs like this:
as §4

Data set [14] is described as follows: pharmacokinetics in female BALB/c mice measured as Cmax after 20 mg/kg iv administration. The format is ADME, organism-based. Further details: dose 20 mg/kg, route intravenous. The settings on record: mouse, in vivo. In short, it runs like this: as §4
Data set [15] deals with Mus musculus. Nature of the data set: pharmacokinetics in female BALB/c mice measured as AUC after 50 mg/kg iv administration. Also noted: dose 50 mg/kg, route intravenous. The settings on record: in vivo. The format is ADME, organism-based. Summed up:
as §4

The nature of data set [16]: pharmacokinetics in female BALB/c mice measured as Vss after 50 mg/kg iv administration. Also noted: dose 50 mg/kg, route intravenous. Format: ADME, organism-based. The settings on record: mouse, in vivo, read-out: Vss. In short, it runs like this: as §4
Data set [17] is described as follows: pharmacokinetics in female BALB/c mice measured as Cl after 50 mg/kg iv administration. Format: ADME, organism-based. Conditions: mouse, in vivo. Also noted: dose 50 mg/kg, route intravenous. In short, it runs like this: as §4
Data set [18] concerns Mus musculus. Briefly: pharmacokinetics in female BALB/c mice measured as AUC after 20 mg/kg iv administration. The format is ADME, organism-based. Also noted: dose 20 mg/kg, route intravenous. Conditions: in vivo. Summed up:
as §4

Data set [19] is described as follows: pharmacokinetics in female BALB/c mice measured as Kel after 50 mg/kg Preoral administration. The settings on record: mouse, in vivo, po. Further details: dose 50 mg/kg. The format is ADME, organism-based. In short, it runs like this: as §3
The nature of data set [20]: pharmacokinetics in female BALB/c mice measured as Cmax after 50 mg/kg iv administration. The format is ADME, organism-based. Further details: dose 50 mg/kg, route intravenous. The settings on record: mouse, in vivo. Summed up: as §4

Take `CN(C)CCNC(=O)c1cccc2nc3ccc4c(O)cccc4c3nc12`: the figures for the Rf in data set [1] and in data set [2] were 1.1 and 1.4, respectively. The IC50 in data set [3] was 17 nM; in data set [4] it was 48 nM; in data set [5], 35 nM; in data set [6], 15 nM.
For the compound `COc1cccc2c1C(=O)c1c(O)c3c(c(O)c1C2=O)C[C@@](O)(C(=O)CO)C[C@@H]3O[C@H]1C[C@H](N)[C@H](O)[C@H](C)O1` [DOXORUBICIN], the Rf in data set [2] is given as 142. Further, the values for the IC50 in data set [3], in [4] and in data set [6] were 319 nM, 3870 nM and 20.1 nM, respectively.
On to `CN(C)CCNC(=O)c1cccc2nc3ccc4ccccc4c3nc12`, for which the results for the Rf in [1] and in data set [2] were 1.4 and 1.9, respectively. In addition, the half-inhibitory concentration (IC50) in [3] amounted to 140 nM; in [4] it was 130 nM; in [6], 102 nM.
`CN(C)CCNC(=O)c1cccc2nc3ccc4c([N+](=O)[O-])cccc4c3nc12`: the results for the Rf in data set [1] and in data set [2] were 1.2 and 1.3, respectively. Further, the concentration for half-maximal inhibition (IC50) in data set [3] came to 24 nM; in data set [4], 120 nM; in data set [5], 96 nM; in data set [6] it was 20 nM.
`CC[C@@]1(O)C(=O)OCc2c1cc1n(c2=O)Cc2cc3c(CN(C)C)c(O)ccc3nc2-1` [TOPOTECAN]: the Rf in data set [2] was 3.9. Besides, the 50% inhibitory concentration (IC50) in data set [3] turned out to be 20 nM; in [4], 62.9 nM; in data set [6], 13.2 nM.
Turning to `COc1cccc2c1ccc1nc3cccc(C(=O)N[C@H](C)CN(C)C)c3nc12`, the Cmax worked out at 350 ng/mL in data set [7], 800 ng/mL in data set [14] and 2900 ng/mL in [20]. In addition, the k el in data set [8] was 5e-05 s⁻¹; in [12], 7.33e-05 s⁻¹; in [19], 3.33e-05 s⁻¹. Further, the AUC in [9] is 114 ug min m-1; in data set [15] it was 156 ug min m-1; in data set [18], 64 ug min m-1. The values for the clearance in data set [10] and in data set [17] were 6.3 mL/min and 6.4 mL/min, respectively. Besides, the bioavailability in data set [11] worked out at 72%. In addition, the Vd in [13] was determined as 1.3 L; in data set [16], 1.9 L. For the same compound, the Rf in [1] and in data set [2] was 1.2 throughout. For the same compound, the values for the half-inhibitory concentration (IC50) in data set [3], in data set [4] and in [6] were 12.1 nM, 29 nM and 10.1 nM, respectively.
Take `COc1ccc2c(ccc3nc4cccc(C(=O)NCCN(C)C)c4nc32)c1`: the values for the Rf in [1] and in data set [2] were 1.2 and 1.3, respectively. The IC50 in data set [3] was 79 nM; in data set [4], 185 nM; in data set [5] it was 141 nM; in data set [6], 68 nM.
With `CC(=O)COc1cccc2c1ccc1nc3cccc(C(=O)NCCN(C)C)c3nc12`, in [2], the Rf was 3.1. The figures for the half-inhibitory concentration (IC50) in [4] and in data set [5] were 138 nM and 45 nM, respectively.
For the compound `CN(C)CCNC(=O)c1cccc2nc3ccc4cc(O)ccc4c3nc12`, the Rf turned out to be 1.4 in data set [1] and 1.8 in [2]. Further, the half-maximal inhibitory concentration (IC50) was 96 nM in [3], 193 nM in [4], 109 nM in data set [5] and 67 nM in [6].
In the case of `COc1cccc2c1ccc1nc3cccc(C(=O)NC(CN(C)C)C(C)C)c3nc12` (stereo not given), the Rf in data set [2] came to 0.7. For the same compound, the IC50 in [4] amounted to 25 nM; in data set [5] it was 35 nM.
Regarding `CC(C)Oc1cccc2c1ccc1nc3cccc(C(=O)NCCN(C)C)c3nc12`, in data set [2], the Rf was found to be 2.1. For the same compound, the results for the half-inhibitory concentration (IC50) in data set [4] and in data set [5] were 874 nM and 420 nM, respectively.
Consider `COc1cccc2c1ccc1nc3cccc(C(=O)NC(CN(C)C)C(=O)O)c3nc12` (stereo not given), for which the Rf in data set [2] is recorded as above 23. Also, the concentration for half-maximal inhibition (IC50) in [4] was above 5000 nM; in [5] it was 211 nM.
For `COCCOc1cccc2c1ccc1nc3cccc(C(=O)NCCN(C)C)c3nc12` the same measures were 1.4, 124 nM and 90 nM.
For `CN(C)CCNC(=O)c1cccc2nc3ccc4c(Br)cccc4c3nc12`, in data set [2], the Rf is 2.2. Also, the half-maximal inhibitory concentration (IC50) amounted to 171 nM in data set [4] and 77 nM in [5].
As to `COc1cccc2c1ccc1nc3cccc(C(=O)NCCN(C)C)c3nc12`, the Rf in [1] and in [2] was 1.4 throughout. The half-inhibitory concentration (IC50) in [3] amounted to 20 nM; in [4], 49 nM; in data set [6], 14 nM.
With `CN(C)CCNC(=O)c1cccc2nc3ccc4ccc([N+](=O)[O-])cc4c3nc12`, the Rf in data set [2] is 1.1. In addition, the IC50 is 102 nM in [4] and 94 nM in [5].
Consider `COc1cc(C(=O)NCCN(C)C)c2nc3c(ccc4c(OC)cccc43)nc2c1`, for which, in data set [2], the Rf was determined as 1.3. Also, the IC50 worked out at 25 nM in data set [4] and 19 nM in [5].
For `CN(C)CCNC(=O)c1cccc2nc3ccc4c(OCc5ccccc5)cccc4c3nc12`, in that order: 1.6, 882 nM and 556 nM.
As to `CCC(CN(C)C)NC(=O)c1cccc2nc3ccc4c(OC)cccc4c3nc12` (stereo not given), the Rf in data set [2] is given as 1.1. For the same compound, the IC50 was 118 nM in [4] and 107 nM in data set [5].
For `COC(=O)C(CN(C)C)NC(=O)c1cccc2nc3ccc4c(OC)cccc4c3nc12` (stereo not given), in that order: above 10, above 5000 nM and 468 nM.
As to `COc1cccc2c1ccc1nc3cccc(C(=O)NC(C)(C)CN(C)C)c3nc12`, the Rf in [2] is on record as 1.5. Besides, the concentration for half-maximal inhibition (IC50) turned out to be 642 nM in [4] and 435 nM in data set [5].
For `COc1cccc2c1ccc1nc3ccc(O)c(C(=O)NCCN(C)C)c3nc12` the same measures were 1, 107 nM and 103 nM.
Regarding `COc1cccc2c1ccc1nc3cccc(C(=O)NC(CO)CN(C)C)c3nc12` (stereo not given), the Rf in data set [2] worked out at 1.2. Further, the half-maximal inhibitory concentration (IC50) in data set [4] was 28 nM; in data set [5], 23 nM.
Take `CN(C)CCNC(=O)c1cccc2nc3ccc4c(NCC#N)cccc4c3nc12`: in [2], the Rf stood at 1.5. Moreover, the IC50 in data set [4] is 155 nM; in data set [5] it was 103 nM.
With `COc1cccc2c1ccc1nc3cc(Cl)cc(C(=O)NCCN(C)C)c3nc12`, in data set [2], the Rf is on record as 1. Moreover, the half-maximal inhibitory concentration (IC50) in data set [4] came to 21 nM; in data set [5] it was 20 nM.
`COc1cccc2c1ccc1nc3cccc(C(=O)NCC(CN(C)C)N(C)C)c3nc12` (stereo not given): the Rf in data set [2] is given as 3.8. Moreover, the IC50 in data set [4] is 480 nM; in data set [5], 126 nM.
For `CN(C)CCNC(=O)c1cccc2nc3ccc4c(Cl)cccc4c3nc12`, in that order: 1.4, 159 nM and 117 nM.
